From the EternaBench riboswitch data

Tests used:
MS2 coat protein [1] = experiment: apparent Kd, MS2 coat protein; higher = weaker binding; RNA-MaP array; tryptophan 2.4 mM where present; details: designed as: ON switch for tryptophan
How it was run: (§1)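 Green signal from SNAP-549-labelled MS2 coat protein was normalised to red-channel RNA signal and to the median Fmax of control clusters. The protein was titrated from 0.7 or 1.5 nM, doubling to 3 µM, without and then with constant ligand, over designs transcribed by stalled E. coli RNA polymerase on Illumina sequencing-chip clusters, in 100 mM Tris-HCl pH 7.5, 80 mM KCl, 4 mM MgCl2, BSA, DTT, yeast tRNA and Tween-20. The apparent Kd is the median of filtered per-cluster binding-curve fits.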

MS2 coat protein [2] = experiment: apparent Kd, MS2 coat protein; higher = weaker binding; RNA-MaP array; theophylline 2 mM where present
How it was run: as §1

[3] = designed as: ON switch for theophylline, no ligand
[4] = ligand present: theophylline, designed as: ON switch for theophylline
[5] = designed as: OFF switch for theophylline, no ligand
[6] = ligand present: theophylline, designed as: OFF switch for theophylline

Sequence	apparent Kd (MS2 coat protein [2]; [3]) [µM]	apparent Kd (MS2 coat protein [2]; [4]) [µM]	apparent Kd (MS2 coat protein [2]; [5]) [µM]	apparent Kd (MS2 coat protein [2]; [6]) [µM]	further results
AAACAUGAGGAUCACCCAUGUCCUCCUGUCCGAGGACCGGUACGGCCGCCACUCGGUUCUCGGGAGGAUGGUCAAAGACUAUCCA					apparent Kd (MS2 coat protein [1]; no ligand): 0.29 µM; apparent Kd (MS2 coat protein [1]; ligand present: tryptophan): 0.253 µM
ACAUGAGGAUCACCCAUGUCACGGCACGAUACCAGCUGAUGCGGUGGCCCUUGGCAGCGUGACGUUUGGUCCCGCGGAUGACGGG	0.0408	0.0168			
ACAUGAGGAUCACCCAUGUGGCGUCUUGAUACCAGACCCGCACUAGUCCCUUGGCAGCAACUACGUGAGGGUCGCCCAUGUGUAG			0.0358	0.0468	
ACAUGAGGAUCACCCAUGUUCCUCGCCGAUACCAGUGAAGAAUUACGCCCUUGGCAGCGGAAAGAGUGUUUUGGAGAUGAGGUAC			0.0726	0.108	
ACGAACUGUAGUGAUACCAGACGUACAUGAGGAUCACCCAUGUUGUAAACAUGGUUAAUAGUCCCUUGGCAGCACAGUUAGUUCG			0.347	0.531	
AGAAUACAUGUUUUAAUACGGAAAACUGAUACCAGUGUAUCUAUUCACCCUUGGCAGCAGAGACAUGAGGAUCACCCAUGUAUUA	0.0413	0.0286			
AGACAUGAGGAUCACCCAUGUAGUAUGGAUACCAGAUGUAGAUUAGUCCCUUGGCAGCUGUGGUGAAGUGAUGCAUUGCUCCUAG			0.0234	0.0259	
AGAGGUGCAACAGAUACCAGUCUACCGUACCUCAGAGAACAUGAGGAUCACCCAUGUAUAGACCCUUGGCAGCUGAUGUUAUUCA			0.0223	0.079	
AGAUAACAUGGUUUAAUAAGAUAAACUGAUACCAGUGUAUAUAAUCACCCUUGGCAGCAGCAACAUGAGGAUCACCCAUGUAAUA	0.017	0.0216			
AGAUCUUUCGAAAGAAGGAUCUUGUCUGAUACCAGAGACGAAAGUCUCCCUUGGCAGCAGUGCCAACAUGAGGAUCACCCAUGUA	0.0201	0.0214			
AGAUGACACAGUGGAUAGCAAGAUGCCGAUACCAGCUAGGAAACUAGCCCUUGGCAGCGGUACAUGAGGAUCACCCAUGUAUCCU			0.0123	0.0587	
AGCCCUGUACUAGAUACCAGCUACAUGAGGAUCACCCAUGUACGAUAAGACUGUCCAUGUAGCCCUUGGCAGCUGCUCGCAUGUA			0.0306	0.0688	
AGCCCUGUGCUAGAUACCAGCUACAUGAGGAUCACCCAUGUGCGUCAGAAAUGACUGUGUAGCCCUUGGCAGCUACUCGCAUGUA			0.0145	0.026	
AGCGACAUGCAUGAUACCAGCUACAUGAGGAUCACCCAUGUACGUCAGUAAUGACUGUGUAGCCCUUGGCAGCAUAAAGCAUGUC			0.0288	0.0567	
AGCGACAUGCGUGAUACCAGCUACAUGAGGAUCACCCAUGUACGUCAGUAAUGACUGUGUAGCCCUUGGCAGCAUAAUGCAUGUC			0.0344	0.0672	
AGCGAUAUGCAUGAUACCAGCUACAUGAGGAUCACCCAUGUGCGUCAGAAAUGACUGUGUAGCCCUUGGCAGCAUAAAGCAUGUA			0.0451	0.0872	
AGCUCAUAGAGUGAUACCAGACUACAUGAGGAUCACCCAUGUUUCUUUUGGUUAUCAUGUGUCCCUUGGCAGCACAAGAAGAGCA			0.0134	0.114	
AGUCUAUGAAGAGAUACCAGUGAGAGACAUAGACAUGAGGAUCACCCAUGUGACAUGAAGCACCCUUGGCAGCUCAACGAGCUCA	0.0428	0.0161			
AUAAAUAAAACCGAUACCAGCCUUAUACAUGAGGAUCACCCAUGUUAUGCUUCCUUUUUUGGCCCUUGGCAGCGGAAAUGGGUAA	0.0833	0.0408			
AUAACAUGAGGAUCACCCAUGUAAGCAGAUACCAGCUAGGAAACUAGCCCUUGGCAGCUGCAUUCCUCAUGUAGGUAUCUGCUAA			0.0158	0.0625	
AUAAGUAAUGUUACGUGUUUAAUUGCAGAUACCAGACUAUACGUUGUCCCUUGGCAGCUGAAUUACAUGAGGAUCACCCAUGUUG			0.0259	0.025	
AUAUUACAUGUUAUUAUACGGUAUACUGAUACCAGUGUUUCUAUUCACCCUUGGCAGCAGCAACAUGAGGAUCACCCAUGUAUUA	0.0167	0.0169			
AUCGUACCUCAUGAUACCAGCAUGUGAUCAUAACAUGAGGAUCACCCAUGUAAUCAGUGAUGCCCUUGGCAGCGUAGUCGAUACA	0.136	0.063			
AUGUCGUUGAAUACAGCGGCAUGGUGUGAUACCAGAAUGAUCAAAUUCCCUUGGCAGCAUCACAUGAGGAUCACCCAUGUUAAGG	0.0383	0.052			
AUUUACAUGGUCAUAUAUAUAUCGUCAGAUACCAGACUAGAUAUUGUCCCUUGGCAGCUGUUACAUGAGGAUCACCCAUGUUAUA			0.23	0.131	
CAAAACCUUACAGAUACCAGCACAUGAGGAUCACCCAUGUAUUGGACACUUCGCUCAUCGUGCCCUUGGCAGCUGUGGGACGAGG			0.0787	0.175	

Sequence	apparent Kd (MS2 coat protein [2]; [3]) [µM]	apparent Kd (MS2 coat protein [2]; [4]) [µM]	apparent Kd (MS2 coat protein [2]; [5]) [µM]	apparent Kd (MS2 coat protein [2]; [6]) [µM]	further results
GACCUUGCGGGCGCCCGCAAGGUCGCGGAUACCAGCGAGGUCCAUCGCCCUUGGCAGCCGAACAUGAGGAUCACCCAUGUCGGUU	0.0109	0.0118			
GAUAGUUGAAGGGAUACCAGCCUGGACAUGAGGAUCACCCAUGUAGCGUGUUUGAAACUGGGCCCUUGGCAGCCCAUAUUGUGUA	0.0159	0.0146			
GAUAGUUGAUGGGAUACCAGCGUGCACAUGAGGAUCACCCAUGUGGUUCGUGUACGACGGCGCCCUUGGCAGCCCAUAUUGUGUA	0.151	0.0189			
GAUGAACUAUAUGAUACCAGACAACAUGAGGAUCACCCAUGUGAAAGUCGUCCUCUGCCUGUCCCUUGGCAGCGUAUAGUUUAUC			0.0504	0.168	
GCACGACAUGAGGAUCACCCAUGUGCAGAUACCAGUAGGAUAUCCUACCCUUGGCAGCUGAGUGGAUCCGGAGGACCAUGGGUAA	0.038	0.0826			
GCUGUAAGUGCAGAUACCAGCAUGUUAUAUUUCUAAUGACAUGAGGAUCACCCAUGUAAAUGCCCUUGGCAGCUGCACUUACAGC	0.0189	0.0188			
GGGAAAGAAUGUGAUACCAGAGAACCGGUCUCCAUCAAUAUACAUGAGGAUCACCCAUGUCUCCCUUGGCAGCACCAUCAUCAAA			0.0231	0.0758	
GGGAAUGAACGUGAUACCAGAGAUCCGGUCUCCGUCACUCUACAUGAGGAUCACCCAUGUCUCCCUUGGCAGCACCGUCAUCGGG			0.0344	0.061	
GGUGGGACUUGUGAUACCAGCCUAAUUCGAAUCGAAUUGCACAUGAGGAUCACCCAUGUCGGCCCUUGGCAGCAUGAGUAUUUAU	0.287	0.0204			
GUCCUAGCGAUCGCUCGCUAGGACGCGGAUACCAGCGAGGUCCAUCGCCCUUGGCAGCCGAACAUGAGGAUCACCCAUGUCGGUA	0.00959	0.0149			
UAACAUGAGGAUCACCCAUGUAUAGUCGAUACCAGCUCUGUCUAGAGCCCUUGGCAGCGACACUGGUAUCCAUGGGUGUGGAUAC	0.108	0.0561			
UAUAUUGUGAUGGAUACCAGCAGAGAAAACGUUUAUCCUAACAUGAGGAUCACCCAUGUAUGCCCUUGGCAGCUGUUGUGGUAUA				0.0444	
UAUUUGGUGCGCGAGCGCUGGAUAAUUGAUACCAGUGAAGAAGAGCGCCCUUGGCAGCGAAUCCUAACAUGAGGAUCACCCAUGU	0.037	0.0421			
UAUUUUGUGAUGGAUACCAGCAGAGAAAACGUUUAUCCUAACAUGAGGAUCACCCAUGUAUGCCCUUGGCAGCUGUUGUGGGAUA			0.0308	0.0361	
UCCUCCUCCGCAAGGAGGAGGAGUUGCGAUACCAGCACGGAAACGUGCCCUUGGCAGCGCACAUGAGGAUCACCCAUGUCAUGUU			0.018	0.024	
UCGUGUGUUUCGGAUACCAGUGAAAUCGAUACAUGAGGAUCACCCAUGUGAGAGGAUGUACACCCUUGGCAGCUGGCUGUAGCGG	0.0479	0.0397			
UCUUGAGUUUCGGAUACCAGUGUUGUCGAUACAUGAGGAUCACCCAUGUUAGAGGAUGUACACCCUUGGCAGCCGGCUGUGGCGG	0.0207	0.013			
UCUUUCUAUUGUGAUACCAGACGUACAUGAGGAUCACCCAUGUUUCAUUCUUGUUUUAAAGUCCCUUGGCAGCACUAUUUGUUCG			0.0163	0.0132	
UGACAUUGCUCAGAUACCAGACAUGAGGAUCACCCAUGUACCAAGGUACGAAAAUAACAUGUCCCUUGGCAGCUGAGCAAUGUCU			0.0136	0.251	
UGACAUUGCUGCGAUACCAGACAUGAGGAUCACCCAUGUACCAAGGUAACCGAAAGGCAUGUCCCUUGGCAGCGCAGCAAUGUCU			0.0115	0.197	
UGUAACAUGAGGAUCACCCAUGUAAGUGAUACCAGAUAAGUAGUAGUCCCUUGGCAGCAUAUUGGGCGAGUGUAUAGUCUAUACG	0.0504	0.0611			
UGUAACAUGAGGAUCACCCAUGUGAGUGAUACCAGACUAGUAUUAGUCCCUUGGCAGCACGCUGGGCGAGUGUAUAGUCUAUGCG	0.0859	0.0849			
UGUAACAUGAGGAUCACCCAUGUGCACGAUACCAGCUUAUUGGUAGGCCCUUGGCAGCGUAUUCGGAAGAUGUAUAAUAUAUAUC	0.0134	0.0133			
UGUUUGGUGCGCGAGUGUUGGAUAAUUGAUACCAGUGUAGAAGAGCGCCCUUGGCAGCGAAUCCUAACAUGAGGAUCACCCAUGU	0.04	0.0573			
UUAGAUAUGACAGAUACCAGCGUGUUGUAGAACAUGAGGAUCACCCAUGUAGUGAUCGUGCGCCCUUGGCAGCUGGUAUGUUUGG	0.28	0.881			
UUCAAAGGGAACGGUGCUGGUGACAGAGAUACCAGCGCGGUAACGCGCCCUUGGCAGCUCAGAACAUGAGGAUCACCCAUGUAAU			0.0136	0.0502	
